According to article PMC4116148 (Biochemistry, 2014):
fluorescein = fluorescein: fluorescein label on the Lys side chain

Molecular target: T1, EHD1-EH (Homo sapiens, UniProt Q9H4M9)
T1 sequence (Q9H4M9 444-532 limits assumed): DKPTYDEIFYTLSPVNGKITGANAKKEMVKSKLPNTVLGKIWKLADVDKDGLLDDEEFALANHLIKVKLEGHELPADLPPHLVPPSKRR
Experiment: Fluorescence polarization
Assay type: binding
How it was run: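 Fluorescein-labelled peptide probes mixed with the EHD1 EH domain; binding read by fluorescence polarization. Buffer: 25 mM MOPS (pH 6.8), 1 mM CaCl2, 15 mM NaCl, 1.5% DMSO, 0.1% Tween 20.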

Substance | binding to EHD1-EH (up to 67 μM EHD1-EH, 15 mM NaCl) | loss of affinity (FP direct binding, reduced charge analogue relative to cNPF1^Flu)
-YAPAEEGK(Flu)- (cyclo(YAPAEEGK(fluorescein))) [cAPA^Flu] | No binding was observed | 
-YNPFEAGK(Flu)- (cyclo(YNPFEAGK(fluorescein))) [cNPF5^Flu] |  | 3 fold
